This is an account of results in ChEMBL document CHEMBL3286230, “Tetra- and pentacyclic triterpene acids from the ancient anti-inflammatory remedy frankincense as inhibitors of microsomal prostaglandin E(2) synthase-1” (J Nat Prod, 2014).

One assay concerns the target T1, Prostaglandin E synthase (Homo sapiens, UniProt O14684).
T1 sequence (O14684 whole entry): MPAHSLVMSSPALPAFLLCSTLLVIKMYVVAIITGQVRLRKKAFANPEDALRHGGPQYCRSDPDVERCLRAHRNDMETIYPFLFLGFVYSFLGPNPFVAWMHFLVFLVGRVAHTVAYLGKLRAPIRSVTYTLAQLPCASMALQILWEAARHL
The assay is described as follows: Inhibition of microsomal PGES1 isolated from IL-1beta-stimulated human A549 cells preincubated for 15 mins followed by substrate addition measured after 1 min by RP-HPLC analysis. The assay is classed as cell-free. The gist of the method:
(§1)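 Enzyme source: microsomes from A549 cells, cultured 16 h at 37 °C and 5% CO2, then given fresh medium and induced with IL-1β (1 ng/mL) for 72 h. Microsomes were prepared by sonication and centrifugation at 174000g. Membranes in 0.1 M potassium phosphate pH 7.4 with 2.5 mM GSH were preincubated with compound or DMSO vehicle for 15 min at 4 °C. PGH2 (20 μM final) was added and the reaction ran 1 min at 4 °C. It was stopped with FeCl2/citric acid containing 11β-PGE2 as internal standard. PGE2 was measured by SPE and RP-HPLC; n = 3–4, mean + SEM.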

Assay [1] deals with T2, Prostaglandin E synthase (Homo sapiens) (UniProt O14684).
T2 sequence (whole entry): T1 sequence (O14684 whole entry)
Kind of assay: Inhibition of microsomal PGES1 isolated from IL-1beta-stimulated human A549 cells assessed as residual activity at 10 uM preincubated for 15 mins followed by substrate addition measured after 1 min by RP-HPLC analysis relative to control. The assay is classed as cell-free. The method in brief:
as §1

The target in assay [2] is T3, Prostaglandin G/H synthase 1 (Ovis aries) (UniProt P05979).
T3 sequence (whole entry): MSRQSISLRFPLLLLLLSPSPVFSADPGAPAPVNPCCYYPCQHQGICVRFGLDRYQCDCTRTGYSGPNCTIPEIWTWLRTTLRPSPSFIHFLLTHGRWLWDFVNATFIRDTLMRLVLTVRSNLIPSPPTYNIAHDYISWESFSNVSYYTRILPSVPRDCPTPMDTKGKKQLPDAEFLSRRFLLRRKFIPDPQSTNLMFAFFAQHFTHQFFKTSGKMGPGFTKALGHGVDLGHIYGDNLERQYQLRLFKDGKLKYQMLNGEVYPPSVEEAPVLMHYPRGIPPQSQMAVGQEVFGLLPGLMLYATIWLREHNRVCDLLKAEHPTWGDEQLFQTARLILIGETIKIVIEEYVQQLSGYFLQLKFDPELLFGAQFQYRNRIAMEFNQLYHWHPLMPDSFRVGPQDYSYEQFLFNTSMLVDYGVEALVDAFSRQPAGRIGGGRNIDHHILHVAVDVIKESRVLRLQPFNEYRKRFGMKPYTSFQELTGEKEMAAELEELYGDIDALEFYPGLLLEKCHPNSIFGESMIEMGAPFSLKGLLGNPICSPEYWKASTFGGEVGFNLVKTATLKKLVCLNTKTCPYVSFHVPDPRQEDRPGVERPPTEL
Kind of assay: Inhibition of ovine COX-1 using arachidonic acid as substrate assessed as residual activity at 10 uM preincubated for 5 mins followed by substrate addition measured after 5 mins by HPLC analysis relative to control.

Assay [3] addresses T4, Prostaglandin G/H synthase 2 (Homo sapiens, UniProt P35354).
T4 sequence (P35354 whole entry): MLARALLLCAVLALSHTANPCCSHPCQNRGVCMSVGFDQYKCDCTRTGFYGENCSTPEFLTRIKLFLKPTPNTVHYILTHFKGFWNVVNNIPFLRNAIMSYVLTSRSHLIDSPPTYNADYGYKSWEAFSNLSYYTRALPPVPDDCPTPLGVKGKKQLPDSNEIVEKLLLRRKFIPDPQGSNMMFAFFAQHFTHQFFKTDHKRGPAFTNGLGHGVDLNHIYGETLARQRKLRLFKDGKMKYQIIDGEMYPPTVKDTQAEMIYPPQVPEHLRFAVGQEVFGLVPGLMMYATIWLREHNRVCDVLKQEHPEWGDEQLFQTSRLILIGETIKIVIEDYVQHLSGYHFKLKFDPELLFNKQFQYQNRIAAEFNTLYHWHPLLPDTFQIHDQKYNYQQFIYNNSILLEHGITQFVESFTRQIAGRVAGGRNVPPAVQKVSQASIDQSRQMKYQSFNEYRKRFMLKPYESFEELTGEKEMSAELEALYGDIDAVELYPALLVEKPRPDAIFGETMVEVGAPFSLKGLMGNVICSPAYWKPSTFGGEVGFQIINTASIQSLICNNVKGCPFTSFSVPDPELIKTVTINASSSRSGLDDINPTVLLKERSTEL
Kind of assay: Inhibition of human recombinant COX-2 using arachidonic acid as substrate preincubated for 5 mins followed by substrate addition measured after 5 mins by HPLC analysis.

The target of assay [4] is T5, Prostaglandin G/H synthase 1 (Ovis aries, UniProt P05979).
T5 sequence (P05979 whole entry): T3 sequence (whole entry)
The assay is described as follows: Inhibition of ovine COX-1 using arachidonic acid as substrate preincubated for 5 mins followed by substrate addition measured after 5 mins by HPLC analysis.

For another assay, the system named is SK-N-SH. The assay is described as follows: Cytotoxicity against human SK-N-SH cells after 48 hrs by MTT assay. It counts as functional, cell-based. Background: Formazan colour is commonly taken as a measure of viable cells.
Assay [5] is described as follows: Cytotoxicity against human NB39 cells after 48 hrs by MTT assay. The assay is classed as functional, cell-based. The settings on record: NB39, 48 h.
Assay [6] can be described thus: Cytotoxicity against human IMR32 cells after 48 hrs by MTT assay. It counts as functional, cell-based. Particulars: IMR-32, 48 h.
In assay [7] the target is T4, Prostaglandin G/H synthase 2. Kind of assay: Inhibition of human COX-2 using arachidonic acid as substrate assessed as PGE2 formation after 2 mins by LC-MS/MS analysis.
Assay [8] has as its target T5, Prostaglandin G/H synthase 1. The assay is described as follows: Inhibition of ovine COX-1 using arachidonic acid as substrate assessed as PGE2 formation after 2 mins by LC-MS/MS analysis.

A value given as a limit tells only on which side of the number the result lay.

Consider `CC(C)[C@@H]1CC[C@]2(C)[C@H](CC=C3[C@@H]4CC(C)(C)CC[C@]4(C)CC[C@]32C)[C@@]1(C)CCC(=O)O`, for which, on Prostaglandin E synthase, the IC50 is over 10 µM. Further, the Activity in assay [1] was determined as 74.1%.
For `CC(C)=CCC[C@H](C(=O)O)[C@@H]1CC[C@]2(C)C3=CC[C@H]4C(C)(C)[C@H](O)CC[C@]4(C)[C@H]3CC[C@@]12C`, the IC50 is 3 µM against Prostaglandin E synthase, over 10 µM in [3] and over 10 µM in [4]. The values for the Activity in assay [1] and in assay [2] were 29.6% and 69.6%, respectively.
`C=C(C)[C@@H]1CC[C@]2(CO)CC[C@]3(C)[C@H](CC[C@@H]4[C@@]5(C)CC[C@H](OC(C)=O)[C@](C)(C(=O)O)[C@@H]5CC[C@]43C)[C@@H]12`: the figures for the IC50 (at Prostaglandin E synthase; in assay [3]; in [4]) were 0.9 µM, over 10 µM and over 10 µM, respectively. For the same compound, the Activity was found to be 31.1% in assay [1] and 90.7% in [2].
For the compound `C=C(C)[C@@H]1CC[C@]2(C)CC[C@]3(C)[C@H](CC[C@@H]4[C@@]5(C)CC[C@H](OC(C)=O)[C@](C)(C(=O)O)[C@@H]5CC[C@]43C)[C@@H]12`, the IC50 against Prostaglandin E synthase came out at 10 µM; in the assay with SK-N-SH, 4.1 µM; in assay [5], 4.1 µM; in assay [6], 4.1 µM. Also, in assay [1], the Activity came to 51.4%.
With `CC(=O)O[C@@H]1CC[C@]2(C)[C@H]3CC[C@@]4(C)[C@H]([C@H](CCC=C(C)C)C(=O)O)CC[C@]4(C)C3=CC[C@H]2C1(C)C`, the results for the IC50 (on Prostaglandin E synthase; in [4]) were 0.4 µM and over 10 µM, respectively. For the same compound, the Activity in assay [1] is 20.6%.
For `CC(=O)O[C@@H]1CC[C@]2(C)C3=C(CC[C@H]2C1(C)C)[C@@]1(C)CC[C@@H]([C@H](CCC=C(C)C)C(=O)O)[C@]1(C)CC3`, the IC50 at Prostaglandin E synthase is 0.4 µM; in assay [3] it was over 10 µM; in assay [4], over 10 µM. In addition, the Activity in assay [1] stood at 36.8%; in [2], 63.2%.
As to `CC(C)[C@@H]1CC[C@]2(C)[C@H](C(=O)C=C3[C@@H]4[C@@H](C)[C@H](C)CC[C@]4(C)CC[C@]32C)[C@@]1(C)CCC(=O)O`, the IC50 against Prostaglandin E synthase was 1 µM; in [3] it was over 10 µM; in assay [4] it was over 10 µM. Further, the Activity in assay [1] came out at 21.6%; in assay [2], 64.8%.
For the compound `C=C(C)[C@@H]1CC[C@]2(C)[C@H](CC=C3[C@@H]4[C@@H](C)[C@H](C)CC[C@]4(C)CC[C@]32C)[C@@]1(C)CCC(=O)O`, the IC50 (at Prostaglandin E synthase; in assay [7]; in assay [8]) was over 10 µM in each case. The Activity in [1] stood at 83.9%.
Regarding `CC(C)=CCC[C@H](C(=O)O)[C@H]1CC[C@]2(C)C3=C(CC[C@@]12C)[C@@]1(C)CCC(=O)C(C)(C)[C@H]1CC3` [BETA-ELEMONIC ACID], the IC50 at Prostaglandin E synthase is 0.9 µM; in assay [3], over 10 µM; in assay [4], over 10 µM. The figures for the Activity in assay [1] and in assay [2] were 16.7% and 81.1%, respectively.
Consider `C=C(C)[C@@H]1CC[C@]2(C)CC[C@]3(C)[C@H](CC[C@@H]4[C@@]5(C)CC[C@H](O)[C@](C)(C(=O)O)[C@@H]5CC[C@]43C)[C@@H]12`, for which the IC50 against Prostaglandin E synthase was 8.5 µM; with SK-N-SH, 4.1 µM; in assay [5], 4.1 µM; in assay [6], 4.1 µM. Moreover, the Activity in assay [1] was 43.1%.
For `CC(C)=CCC[C@H](C(=O)O)[C@@H]1CC[C@]2(C)C3=C(CC[C@@]12C)[C@@]1(C)CC[C@@H](O)C(C)(C)[C@@H]1CC3`, the IC50 against Prostaglandin E synthase was 1.1 µM; in assay [4], over 10 µM. Besides, the Activity came out at 3.5% in [1] and 81.9% in assay [2].
In the case of `CC(C)=CCC[C@H](C(=O)O)[C@@H]1CC[C@]2(C)C3=C(CC[C@@]12C)[C@@]1(C)CC[C@H](O)C(C)(C)[C@@H]1CC3`, the IC50 against Prostaglandin E synthase was 1.2 µM; in assay [3] it was over 10 µM; in assay [4] it was over 10 µM. Also, the Activity came to 29.2% in assay [1] and 82.3% in assay [2].
On to `CC(C)[C@@H]1CC[C@]2(C)[C@H](CC=C3[C@@H]4[C@@H](C)[C@H](C)CC[C@]4(C)CC[C@]32C)[C@@]1(C)CCC(=O)O`, for which the IC50 at Prostaglandin E synthase was over 10 µM. Besides, the Activity in assay [1] came to 92.4%.

Broadly, the IC50 is the concentration that gives 50% inhibition.
